ChEMBL document CHEMBL1137418, “Neurosteroid analogues. 11. Alternative ring system scaffolds: gamma-aminobutyric acid receptor modulation and anesthetic actions of benz[f]indenes” (J Med Chem, 2006)
The source made the active and inactive calls. No cut-off for these calls is given here.

Columns and labels:
[1] = target: T1, GABA-A receptor; alpha-1/beta-2/gamma-2 (Rattus norvegicus) (UniProt P18508+P62813+P63138); assay: Activity at rat GABA-Aalpha1 receptor plus beta-2-gamma-2L expressed in Xenopus laevis oocyte assessed as ratio of GABA-mediated current in presence to absence of compound at 10 uM; format: functional
[2] = target: T1, GABA-A receptor; alpha-1/beta-2/gamma-2 (Rattus norvegicus); assay: Activity at rat GABA-Aalpha1 receptor plus beta-2-gamma-2L expressed in Xenopus laevis oocyte assessed as ratio of GABA-mediated current in presence to absence of compound at 0.1 uM; format: functional
[3] = target: GABA-A receptor; anion channel; assay: Displacement of [35S]TBPS from GABA-A receptor in rat brain membrane; format: cell membranes
Method in brief: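 Rat brain membranes were used to measure noncompetitive displacement of [35S]-TBPS from the picrotoxin site of GABAA receptors. Hill slopes were also derived. Results come from duplicate experiments run in triplicate, with error as SEM.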

Xenopus laevis [4] = species: Xenopus laevis; assay: Loss of righting reflex in Xenopus laevis tadpole; format: functional
Method in brief: (§1)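 Xenopus tadpoles were scored for loss of righting response and, separately, loss of swimming response. N = 10 animals were tested at each of five or more concentrations, and error is given as SEM.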

[5] = target: T1, GABA-A receptor; alpha-1/beta-2/gamma-2 (Rattus norvegicus); assay: Activity at rat GABA-Aalpha1 receptor plus beta2gamma2L expressed in Xenopus laevis oocyte assessed as ratio of GABA-mediated current in presence to absence of compound at 1 uM; format: functional
[6] = target: T1, GABA-A receptor; alpha-1/beta-2/gamma-2 (Rattus norvegicus); assay: Activity at rat GABA-Aalpha1 receptor plus beta-2-gamma-2L expressed in Xenopus laevis oocyte assessed as ratio of current evoked by compound alone in absence of GABA to current evoked by 2 uM GABA at 10 uM
Xenopus laevis [7] = species: Xenopus laevis; assay: Loss of swimming reflex in Xenopus laevis tadpole at 10 uM; format: functional, organism-based
Xenopus laevis [8] = species: Xenopus laevis; assay: Loss of swimming reflex in Xenopus laevis tadpole; format: functional; method in brief: as §1
Xenopus laevis [9] = species: Xenopus laevis; assay: Loss of righting reflex in Xenopus laevis tadpole at 10 uM; format: functional, organism-based

Compound	Ratio [1]	Ratio [2]	IC50 [3] [µM]	ED50 (Xenopus laevis [4]) [µM]	Ratio [5]	Ratio [6]	Activity (Xenopus laevis [7])	ED50 (Xenopus laevis [8]) [µM]	Activity (Xenopus laevis [9])
C[C@]12CC[C@@H](O)C[C@@H]1CC[C@@H]1[C@@H]2CC[C@]2(C)C(=O)CC[C@@H]12 [ANDROSTERONE]	5.44	0.97	0.41	3.38	1.41	0.02	inactive		
C[C@]12CC[C@@H]3C[C@@H](CCO)CC[C@H]3[C@@H]1CCC2=O	2.11	0.95	5.42	8.1	1.22	-0.16	inactive		
C[C@]12C[C@H]3CC[C@@H](CCO)CC3C[C@@H]1CCC2=O (single isomer, unassigned; 1c) [listing 1 of 2 here]			> 30						
C[C@]12CC[C@@H]3C[C@H](CCO)CC[C@H]3[C@@H]1CCC2=O	1.05	0.99	4.17	16.4	1.03	0.03	inactive		
C[C@]12C[C@H]3CC[C@H](CCO)CC3C[C@@H]1CC[C@@H]2C#N (single isomer, unassigned; 2d) [listing 1 of 2 here]			1.9	5.12				17.3	
C[C@]12C[C@H]3CC[C@H](CCO)CC3C[C@@H]1CCC2=O (single isomer, unassigned; 1a) [listing 1 of 2 here]			5.01	4.01					
CC(=O)[C@H]1CC[C@H]2CC3C[C@H](CCO)CC[C@@H]3C[C@@]21C (single isomer, unassigned)				>10			inactive		
C[C@]12C[C@H]3CC[C@H](CCO)CC3C[C@@H]1CC[C@@H]2C#N (single isomer, unassigned; 2d) [listing 2 of 2 here]	2.17	0.98			1.03	0.01			
C[C@]12C[C@H]3CC[C@H](CCO)CC3C[C@@H]1CCC2=O (single isomer, unassigned; 1a) [listing 2 of 2 here]	2.42	1			1	-0.02	inactive		
C[C@]12CC[C@@H](O)C[C@@H]1CC[C@@H]1[C@@H]2CC[C@]2(C)[C@@H](C#N)CC[C@@H]12	8.28	1.44	0.05	0.07	5.65	0.66		0.71	
C[C@]12C[C@H]3CC[C@H](CCO)CC3C[C@@H]1CC[C@@H]2C#N (single isomer, unassigned; 2a) [listing 1 of 2 here]	3.9	1.02			1.29	0			
C[C@]12C[C@H]3CC[C@H](CCO)CC3C[C@@H]1CCC2=O (single isomer, unassigned; 1d) [listing 1 of 2 here]	1.21	1.02			1.04	-0.05	inactive		
C[C@]12CC[C@@H](O)C[C@H]1CC[C@@H]1[C@@H]2CC[C@]2(C)[C@@H](C#N)CC[C@@H]12	20.6	2.02	0.072	0.08	10.4	0.09		0.36	
CC(=O)[C@H]1CC[C@H]2[C@@H]3CC[C@@H]4C[C@H](O)CC[C@]4(C)[C@H]3CC[C@]12C [ELTANOLONE]	9.77	1.2		0.06	2.82	0.06		0.3	
C[C@]12C[C@H]3CC[C@@H](CCO)CC3C[C@@H]1CCC2=O (single isomer, unassigned; 1c) [listing 2 of 2 here]	1.02	0.93			0.9	-0.01	inactive		inactive
C[C@]12CC[C@@H]3C[C@H](CCO)CC[C@H]3[C@@H]1CC[C@@H]2C#N	12.2	1.29	0.58	0.79	2.33	0.54		5.5	
C[C@]12CC[C@@H](O)C[C@H]1CC[C@@H]1[C@@H]2CC[C@]2(C)C(=O)CC[C@@H]12 [ETIOCHOLANOLONE]	1.39	0.89	4.14	>10	0.87	0	inactive		
CC(=O)[C@H]1CC[C@H]2[C@@H]3CC[C@H]4C[C@H](O)CC[C@]4(C)[C@H]3CC[C@]12C [BREXANOLONE]	9.65	1.26		0.42	3.89	0.37		5.5	
C[C@]12C[C@H]3CC[C@@H](CCO)CC3C[C@@H]1CCC2=O (single isomer, unassigned; 1b) [listing 1 of 2 here]			3.92						
C[C@]12CC[C@@H]3C[C@@H](CCO)CC[C@H]3[C@@H]1CC[C@@H]2C#N	7.42	1.45	0.13	0.14	3.65	0.01		1.73	
CC(=O)[C@H]1CC[C@H]2[C@@H]3CC[C@@H](CCO)C[C@H]3CC[C@]12C	3.63	0.91	1.17	1.09	0.96	0.14		3.15	
C[C@]12C[C@H]3CC[C@H](CCO)CC3C[C@@H]1CC[C@@H]2C#N (single isomer, unassigned; 2a) [listing 2 of 2 here]			1.22	4.78				17.3	
C[C@]12C[C@H]3CC[C@@H](CCO)CC3C[C@@H]1CC[C@@H]2C#N (single isomer, unassigned; 2b) [listing 1 of 2 here]	7.21	1.02			2.11	0.01			
CC(=O)[C@H]1CC[C@H]2CC3C[C@@H](CCO)CC[C@@H]3C[C@@]21C (single isomer, unassigned)			2.05	6.63				17.3	
C[C@]12C[C@H]3CC[C@@H](CCO)CC3C[C@@H]1CCC2=O (single isomer, unassigned; 1b) [listing 2 of 2 here]	3.54	0.9			1.08	-0.02	inactive		inactive
C[C@]12C[C@H]3CC[C@@H](CCO)CC3C[C@@H]1CC[C@@H]2C#N (single isomer, unassigned; 2c) [listing 1 of 2 here]			1.98	3					
C[C@]12C[C@H]3CC[C@@H](CCO)CC3C[C@@H]1CC[C@@H]2C#N (single isomer, unassigned; 2b) [listing 2 of 2 here]			0.52	2.88				5.48	
C[C@]12C[C@H]3CC[C@@H](CCO)CC3C[C@@H]1CC[C@@H]2C#N (single isomer, unassigned; 2c) [listing 2 of 2 here]	3.23	1.01			1.14	-0.01	inactive		
C[C@]12C[C@H]3CC[C@H](CCO)CC3C[C@@H]1CCC2=O (single isomer, unassigned; 1d) [listing 2 of 2 here]			> 10	10					
CC(=O)[C@H]1CC[C@H]2[C@@H]3CC[C@H](CCO)C[C@H]3CC[C@]12C	9.35	1.27	0.13	1.04	3.79	0.13		2.84	
